According to ChEMBL document CHEMBL1811892, “Synthesis and biological evaluation of loxoprofen derivatives” (Bioorg Med Chem, 2011):
The source made the active and inactive calls. The rule behind the calls is not given here.

Key:
Rattus norvegicus [1] = experiment: Ulcerogenicity in fasted Wistar rat assessed as damage in gastric mucosa at 50 to 67 mg/kg, po measured after 8 hrs; format: toxicity, organism-based; parameters: dose 50-67 mg/kg, route oral; settings: in vivo
Procedure, shortened: (§1)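 Male Wistar rats (6 weeks, 180–200 g) fasted 18 h before oral NSAID dosing. Stomachs removed 8 h later. A blinded observer measured the area of each mucosal lesion in mm²; areas were summed into a gastric lesion index.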

Rattus norvegicus [2] = experiment: Inhibition of PGE2 production in carrageenan-induced Wistar rat foot-pad at 13 mg/kg, po administered 1 hr before carrageenan challenge by EIA; format: functional, organism-based; parameters: dose 13 mg/kg
[3] = biological target: T1, Prostaglandin G/H synthase 2 (Homo sapiens, UniProt P35354); experiment: Inhibition of human whole blood COX-2 assessed as production of PGE2 after 24 hrs by EIA
T1 sequence (P35354 whole entry): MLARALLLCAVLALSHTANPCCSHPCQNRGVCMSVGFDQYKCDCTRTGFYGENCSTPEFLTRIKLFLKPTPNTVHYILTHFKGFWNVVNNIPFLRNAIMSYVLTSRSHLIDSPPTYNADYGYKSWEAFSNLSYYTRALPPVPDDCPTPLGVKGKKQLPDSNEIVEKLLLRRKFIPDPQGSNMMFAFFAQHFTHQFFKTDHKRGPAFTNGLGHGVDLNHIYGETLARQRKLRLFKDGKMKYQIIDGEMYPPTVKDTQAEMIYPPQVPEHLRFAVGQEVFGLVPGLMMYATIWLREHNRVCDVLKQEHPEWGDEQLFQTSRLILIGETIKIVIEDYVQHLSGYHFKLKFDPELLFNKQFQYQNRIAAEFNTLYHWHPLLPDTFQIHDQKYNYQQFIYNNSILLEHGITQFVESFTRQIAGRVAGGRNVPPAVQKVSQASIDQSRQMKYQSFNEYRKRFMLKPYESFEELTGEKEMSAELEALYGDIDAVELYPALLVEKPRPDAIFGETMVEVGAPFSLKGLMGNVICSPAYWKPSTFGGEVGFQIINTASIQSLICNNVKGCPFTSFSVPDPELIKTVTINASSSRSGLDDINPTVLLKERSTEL

[4] = biological target: Prostaglandin G/H synthase 1 (Homo sapiens, UniProt P23219); experiment: Inhibition of human whole blood COX-1 assessed as production of TXB2 after 24 hrs by EIA
Rattus norvegicus [5] = experiment: Reduction in PGE2 levels in fasted Wistar rat stomach at 50 to 67 mg/kg, po measured after 8 hrs; format: functional, organism-based
Procedure, shortened: (§2)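 Male Wistar rats (6 weeks, 180–200 g) fasted 18 h, then dosed orally with NSAIDs. Killed 8 h later and stomachs removed. Gastric PGE2 measured by EIA.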

Rattus norvegicus [6] = experiment: Antiinflammatory activity in Wistar rat assessed as inhibition of carrageenan-induced foot-pad edema at 13 mg/kg, po administered 1 hr before carrageenan challenge measured after 3 to 6 hrs by plethysmometer; format: functional, organism-based; parameters: dose 13 mg/kg
Procedure, shortened: (§3)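 Male Wistar rats (6 weeks, 180–200 g) given NSAIDs orally; 1 h later 100 μL of 1% carrageenan injected intradermally into the left hindpaw.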

[7] = Membrane permeabilization activity assessed as release of calcein from liposomes after 10 mins by fluorescence assay; format: physicochemical; settings: calcein-loaded liposomes, probe calcein
Procedure, shortened: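 Egg PC liposomes made by reversed-phase evaporation with 100 mM calcein (pH 7.4), washed free of untrapped dye in 10 mM phosphate buffer pH 6.8 with 150 mM NaCl. Diluted liposomes incubated with compound for 10 min at 30 °C; water as control. Calcein release read by fluorescence, excitation 490 nm, emission 520 nm.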

Rattus norvegicus [8] = experiment: Ulcerogenicity in fasted Wistar rat assessed as damage in gastric mucosa at 40 to 50 mg/kg, po measured after 8 hrs; format: toxicity, organism-based; parameters: dose 40-50 mg/kg, route oral; settings: in vivo; procedure, shortened: as §1
Rattus norvegicus [9] = experiment: Antiinflammatory activity in Wistar rat assessed as inhibition of carrageenan-induced foot-pad edema at 10 mg/kg, po administered 1 hr before carrageenan challenge measured after 3 to 6 hrs by plethysmometer; format: functional, organism-based; parameters: dose 10 mg/kg; procedure, shortened: as §3
Rattus norvegicus [10] = experiment: Inhibition of PGE2 production in carrageenan-induced Wistar rat foot-pad at 10 mg/kg, po administered 1 hr before carrageenan challenge by EIA; format: functional, organism-based; parameters: dose 10 mg/kg
Rattus norvegicus [11] = experiment: Reduction in PGE2 levels in fasted Wistar rat stomach at 40 to 50 mg/kg, po measured after 8 hrs; format: functional, organism-based; procedure, shortened: as §2

Prostaglandin G/H synthase 1, sequence (P23219 whole entry): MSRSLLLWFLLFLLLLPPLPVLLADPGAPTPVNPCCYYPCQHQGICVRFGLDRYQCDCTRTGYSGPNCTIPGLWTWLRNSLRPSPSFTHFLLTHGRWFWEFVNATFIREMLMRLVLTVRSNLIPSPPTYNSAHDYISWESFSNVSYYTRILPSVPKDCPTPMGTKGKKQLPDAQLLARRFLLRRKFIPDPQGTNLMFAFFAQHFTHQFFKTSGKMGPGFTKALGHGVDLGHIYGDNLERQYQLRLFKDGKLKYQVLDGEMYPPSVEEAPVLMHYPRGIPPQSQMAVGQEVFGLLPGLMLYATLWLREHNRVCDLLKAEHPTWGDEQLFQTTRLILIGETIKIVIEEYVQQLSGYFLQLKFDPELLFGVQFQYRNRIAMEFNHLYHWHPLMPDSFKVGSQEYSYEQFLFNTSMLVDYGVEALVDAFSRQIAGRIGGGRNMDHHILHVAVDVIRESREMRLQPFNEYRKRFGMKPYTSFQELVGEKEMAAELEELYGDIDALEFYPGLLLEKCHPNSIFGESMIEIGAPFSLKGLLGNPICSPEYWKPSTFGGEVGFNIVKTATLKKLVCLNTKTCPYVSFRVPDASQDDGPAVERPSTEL

Compound | IC50 [3] [µM] | IC50 [4] [µM] | EC50 at 10 min [7] [µM] | further results
CC(C(=O)[O-])c1ccc(CC2CCCC2=O)cc1-c1ccc(O)cc1.[Na+] (stereo not drawn) | 11 | 326 | 25000 | Activity (Rattus norvegicus [1]): Non-toxic; inhibition (Rattus norvegicus [2]): Active; inhibition (Rattus norvegicus [5]): Active; Activity (Rattus norvegicus [6]): Active
CC(C(=O)O)c1ccc(CC2CCCC2=O)c(-c2ccc(OC(F)(F)F)cc2)c1 (stereo not drawn) | 72 | 460 | < 10000 | 
CC(C(=O)O)c1ccc(C[C@H]2CCC[C@@H]2O)cc1-c1ccc(O)cc1 (mixture of isomers) | 20 | 650 |  | 
CSc1ccc(-c2cc(C(C)C(=O)O)ccc2CC2CCCC2=O)cc1 (stereo not drawn) | > 1000 | 758 | < 10000 | 
CC(C(=O)O)c1ccc(CC2CCCC2=O)cc1-c1ccc(OC(F)(F)F)cc1 (stereo not drawn) | > 1000 | 515 | 6000 | 
CC(C(=O)O)c1ccc(CC2CCCC2=O)cc1-c1ccc(F)cc1 (stereo not drawn) | 36 | 174 | 20000 | 
CC(C(=O)O)c1ccc(CC2CCCC2=O)c(-c2ccc(C(=O)O)cc2)c1 (stereo not drawn) | > 1000 | > 1000 |  | 
CC(C(=O)O)c1ccc(CC2CCCC2=O)cc1[N+](=O)[O-] (stereo not drawn) | 49 | 93 |  | 
CC(C(=O)O)c1ccc(CC2CCCC2=O)c(-c2ccc(O)cc2)c1 (stereo not drawn) |  | > 1000 |  | 
Cc1ccc(-c2cc(C(C)C(=O)O)ccc2CC2CCCC2=O)cc1 (stereo not drawn) | 420 | 56 | < 100000 | 
CC(C(=O)O)c1ccc(CC2CCCC2=O)cc1Cl (stereo not drawn) | 2 | 4 | 100000 | 
CC(C(=O)O)c1ccc(CC2CCCC2=O)cc1-c1ccccc1 (stereo not drawn) | 70 | 310 | < 100000 | 
COc1ccc(-c2cc(CC3CCCC3=O)ccc2C(C)C(=O)O)cc1 (stereo not drawn) | 430 | 74 | < 100000 | 
COc1ccc(-c2cc(C(C)C(=O)O)ccc2CC2CCCC2=O)cc1 (stereo not drawn) | > 1000 | 800 | < 100000 | 
CSc1ccc(-c2cc(CC3CCCC3=O)ccc2C(C)C(=O)O)cc1 (stereo not drawn) | 150 | 575 | < 100000 | 
CC(C(=O)O)c1ccc(CC2CCCC2=O)c(Br)c1 (stereo not drawn) | 23 | 49 | < 100000 | 
Cc1ccc(-c2cc(CC3CCCC3=O)ccc2C(C)C(=O)O)cc1 (stereo not drawn) | 540 | 470 | < 100000 | 
CC(C(=O)O)c1ccc(CC2CCCC2=O)cc1-c1ccc(C(=O)O)cc1 (stereo not drawn) | 76 | > 1000 | < 10000 | 
CC(C(=O)O)c1ccc(C[C@H]2CCC[C@H]2O)cc1-c1ccc(O)cc1 (mixture of isomers) | 17 | 47 |  | 
CC(C(=O)[O-])c1ccc(CC2CCCC2=O)cc1.[Na+] (stereo not drawn) [LOXOPROFEN SODIUM] |  |  |  | Activity (Rattus norvegicus [8]): Dose-dependent effect; Activity (Rattus norvegicus [9]): Active; inhibition (Rattus norvegicus [10]): Active; inhibition (Rattus norvegicus [11]): Active
CC(C(=O)O)c1ccc(CC2CCCC2=O)cc1I (stereo not drawn) | 540 | 270 |  | 
CC(C(=O)O)c1ccc(CC2CCCC2=O)c(-c2ccccc2)c1 (stereo not drawn) | 290 | 54 | < 100000 | 
CC(C(=O)O)c1ccc(CC2CCCC2=O)c(-c2ccc(F)cc2)c1 (stereo not drawn) | 36 | 174 | < 100000 | 
Cc1ccc(-c2cc(C(F)(F)F)nn2-c2ccc(S(N)(=O)=O)cc2)cc1 [CELECOXIB] |  |  | 90 | 
